ChEMBL document CHEMBL1141078, “Discovery of potent, nonsystemic apical sodium-codependent bile acid transporter inhibitors (Part 1)” (J Med Chem, 2005)

Legend:
[1] = biological target: T1, Ileal sodium/bile acid cotransporter (Homo sapiens, UniProt Q12908); experiment: In vitro inhibition of ASBT mediated uptake of [14C]taurocholate (5 uM) in Baby hamster cells expressing human IBAT; format: cell-based
T1 sequence (Q12908 whole entry): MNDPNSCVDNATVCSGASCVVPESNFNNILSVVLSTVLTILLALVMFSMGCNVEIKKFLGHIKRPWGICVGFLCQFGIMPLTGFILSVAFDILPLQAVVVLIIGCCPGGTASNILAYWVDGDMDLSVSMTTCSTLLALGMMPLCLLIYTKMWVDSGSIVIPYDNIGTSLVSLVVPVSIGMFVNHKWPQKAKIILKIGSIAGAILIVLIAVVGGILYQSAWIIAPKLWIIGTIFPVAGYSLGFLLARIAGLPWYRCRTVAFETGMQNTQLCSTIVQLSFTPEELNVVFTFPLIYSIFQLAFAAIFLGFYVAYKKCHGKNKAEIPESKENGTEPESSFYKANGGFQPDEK
In short: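 BHK cells stably transfected with human IBAT cDNA (H14) were seeded 24–72 h before assay at cell densities adjusted to that interval. Cells were washed, then incubated for 2 h at 37 °C in DMEM (4.5 g/L glucose, 0.2% fatty-acid-free BSA) with test compound and [14C]taurocholate. Wells were washed with cold PBS containing BSA and then with PBS alone. Cell-associated radioactivity was measured by scintillation counting, and IC50 values were derived.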

[2] = biological target: T1, Ileal sodium/bile acid cotransporter; experiment: Effect on serum total cholesterol in cholesterol-fed hamster; control is at 129; format: functional
[3] = biological target: T1, Ileal sodium/bile acid cotransporter; experiment: Effect on 24 hr fecal weight in cholesterol-fed hamster; control is at 1.7; format: functional, Feces
[4] = biological target: T1, Ileal sodium/bile acid cotransporter; experiment: Effect on fecal bile acid in cholesterol-fed hamster; control is at 6.1; format: functional, Feces
[5] = biological target: T1, Ileal sodium/bile acid cotransporter; experiment: Effect on serum total cholesterol in cholesterol-fed hamster; control is at 135; format: functional
[6] = biological target: T1, Ileal sodium/bile acid cotransporter; experiment: Effect on 24 hr fecal weight in cholesterol-fed hamster; control is at 2.1; format: functional, Feces
[7] = biological target: T1, Ileal sodium/bile acid cotransporter; experiment: Effect on fecal bile acid in cholesterol-fed hamster; control is at 8.0; format: functional, Feces
[8] = biological target: T1, Ileal sodium/bile acid cotransporter; experiment: Effect on serum total cholesterol in cholesterol-fed hamster; control is at 195; format: functional
[9] = biological target: T1, Ileal sodium/bile acid cotransporter; experiment: Effect on 24 hr fecal weight in cholesterol-fed hamster; control is at 3.5; format: functional, Feces
[10] = biological target: T1, Ileal sodium/bile acid cotransporter; experiment: Effect on fecal bile acid in cholesterol-fed hamster; control is at 8.7; format: functional, Feces
[11] = biological target: T1, Ileal sodium/bile acid cotransporter; experiment: Effect on serum total cholesterol in cholesterol-fed hamster; control is at 143; format: functional
[12] = biological target: T1, Ileal sodium/bile acid cotransporter; experiment: Effect on 24 hr fecal weight in cholesterol-fed hamster; control is at 2.3; format: functional, Feces
[13] = biological target: T1, Ileal sodium/bile acid cotransporter; experiment: Effect on fecal bile acids in cholesterol-fed hamster; control is at 6.2; format: functional, Feces

SMILES	IC50 [1] [nM]	other results
CCCCC1(CCCC)CS(=O)(=O)c2cc(OC)ccc2[C@@H](c2ccccc2)[C@H]1O	190	
C=CCCCCCCCCOc1ccc2c(c1)S(=O)(=O)C[C@@](CC)(CCCC)[C@H](O)[C@@H]2c1ccccc1	16000	
CCCCC1(CCCC)CS(=O)(=O)c2ccc([N+](C)(C)C)cc2[C@@H](c2ccccc2)[C@H]1O	210	
CCCC[C@]1(CC)CS(=O)(=O)c2ccc(N)cc2[C@@H](c2ccccc2)[C@H]1O	68	Total cholesterol [2]: 126 mg/dL; Fecal weight [3]: 1.6 g; FBA [4]: 8.8 ((mmol/day)/100g)
CCCCCCNc1ccc2c(c1)[C@@H](c1ccccc1)[C@@H](O)[C@](CC)(CCCC)CS2(=O)=O	1670	
CCCC[C@]1(CC)CS(=O)(=O)c2ccccc2[C@@H](c2ccccc2)[C@H]1O (racemic)	280	
CCCC[C@]1(CC)CS(=O)(=O)c2ccccc2[C@H](c2ccccc2)[C@H]1O (racemic)		Inhibition [1]: 37%
CCCC[C@]1(CC)CS(=O)(=O)c2ccc(NS(C)(=O)=O)cc2[C@@H](c2ccccc2)[C@H]1O	600	
CCCCCC1(CCCCC)CS(=O)(=O)c2ccc(C)cc2[C@@H](c2ccc(F)cc2)[C@H]1O	318	
CCCC[C@]1(CC)CS(=O)(=O)c2ccc(NO)cc2[C@@H](c2ccccc2)[C@H]1O	260	
CCCC[C@]1(CC)CS(=O)(=O)c2ccc(N(C)C)cc2[C@@H](c2ccccc2)[C@H]1O	5	Total cholesterol [5]: 97 mg/dL; Fecal weight [6]: 2.1 g; FBA [7]: 13.7 ((mmol/day)/100g)
CCCCC1(CCCC)CS(=O)(=O)c2ccc(Br)cc2[C@@H](c2ccccc2Br)[C@H]1O	550	
CCCCCC(=O)Nc1ccc2c(c1)[C@@H](c1ccccc1)[C@@H](O)[C@](CC)(CCCC)CS2(=O)=O	300	
CCCCC1(CCCC)CS(=O)(=O)c2ccc(N(C)C)cc2[C@@H](c2ccc(OCCOCCOCC[N+](CC)(CC)CC)cc2)[C@H]1O.[Br-]	3	Total cholesterol [8]: 141 mg/dL; Fecal weight [9]: 3.9 g; FBA [10]: 16.2 ((mmol/day)/100g)
CCCC[C@]1(CC)CS(=O)(=O)c2ccc(NC(=O)OCc3ccccc3)cc2[C@@H](c2ccccc2)[C@H]1O	400	
CCCC[C@]1(CC)CS(=O)(=O)c2ccccc2[C@@H](c2ccccc2)[C@@H]1O (racemic)	4800	
CC1(C)CS(=O)(=O)c2ccc(N)cc2[C@@H](c2ccccc2)[C@H]1O	> 50000	
CCCC[C@]1(CC)CS(=O)(=O)c2cc(OC)ccc2[C@@H](c2ccccc2)[C@H]1O	120	Total cholesterol [11]: 126 mg/dL; Fecal weight [12]: 2.4 g; FBA [13]: 11.9 ((mmol/day)/100g)
CCCC[C@]1(CC)CS(=O)(=O)c2ccc(-c3ccccc3)cc2[C@@H](c2cccc(OC)c2)[C@H]1O	180	
CCCC[C@]1(CC)CS(=O)(=O)c2ccc(N(O)C(=O)OC(C)(C)C)cc2[C@@H](c2ccccc2)[C@H]1O	2670	

The remaining molecules from weak to strong by IC50 [1], led by results:

IC50 [1] [nM]	SMILES	other results
180	CCCCC1(CCCC)CS(=O)(=O)c2c(F)cccc2[C@@H](c2ccc(F)cc2)[C@H]1O	
180	CCCCC1(CCCC)CS(=O)(=O)c2c(cccc2N(C)C)[C@@H](c2ccc(F)cc2)[C@H]1O	
120	CCCCC1(CCCC)CS(=O)(=O)c2cc(N(C)C)ccc2[C@@H](c2ccccc2)[C@H]1O	
90	CCCC[C@]1(CC)CS(=O)(=O)c2ccc(NC(C)=O)cc2[C@@H](c2ccccc2)[C@H]1O	
70	CCCC[C@]1(CC)CS(=O)(=O)c2ccc(Br)cc2[C@@H](c2cccc(OC)c2)[C@H]1O	
59	CCCC[C@]1(CC)CS(=O)(=O)c2ccc(N3CCCC3)cc2[C@@H](c2ccc(F)cc2)[C@H]1O	
55	CCCC[C@]1(CC)CS(=O)(=O)c2ccc(OC)cc2[C@@H](c2ccccc2)[C@H]1O	
50	CCCCC1(CCCC)CS(=O)(=O)c2ccc(OC)cc2[C@@H](c2ccc(F)cc2)[C@H]1O	
46	CCCCC1(CCCC)CS(=O)(=O)c2ccc(C)cc2[C@@H](c2ccc(F)cc2)[C@H]1O	
21	CCCC[C@]1(CC)CS(=O)(=O)c2ccc(C)cc2[C@@H](c2ccc(F)cc2)[C@H]1O	
19	CCCC[C@]1(CC)CS(=O)(=O)c2ccc(SC)cc2[C@@H](c2ccc(F)cc2)[C@H]1O	
13	CCCCC1(CCCC)CS(=O)(=O)c2ccc(N(C)C)cc2[C@@H](c2ccccc2)[C@H]1O	
10	CCCCC1(CCCC)CS(=O)(=O)c2ccc(N(C)C)cc2[C@@H](c2ccc(F)cc2)[C@H]1O	
7	CCCCC1(CCCC)CS(=O)(=O)c2ccc(N(C)C)cc2[C@@H](c2ccc(OC)cc2)[C@H]1O	
2	CCCCC1(CCCC)CS(=O)(=O)c2c(OC)cc(N(C)C)cc2[C@@H](c2ccc(OC)cc2)[C@H]1O	
